Measurements from different studies.
Each line is one published result; the experiments were not run side by side.
Target: Vascular endothelial growth factor receptor 3 (FLT4, Homo sapiens, UniProt P35916)

SMILES | test | conditions | remaining binding
O=C(Nc1c[nH]nc1C(=O)NC1CCNCC1)c1cc(F)cc(F)c1 | binding, competition with immobilised ligand | 1 µM | 100%
F[C@@H]1CCN(c2nccc(-c3cnn4ncccc34)n2)C1 | binding | 1 µM | 90%
C[C@@H](c1ccc(-n2cnc3c(N)ncnc32)cc1)N1CCc2nn(C)c(Cc3ccccc3)c2C1=O | binding, competition with immobilised ligand | 0.1 µM | 91%
O=C(NCCCN1CCOCC1)c1ccc(Nc2nccc(-c3cc4ccccc4s3)n2)cc1 | binding, competition with immobilised ligand | 1 µM | 50%
C=CC(=O)Nc1cccc(CN2C(=O)N(c3c(Cl)c(OC)cc(OC)c3Cl)Cc3cnc(NCCCCN(CC)CC)nc32)c1 | cell-free assay, competition with immobilised ligand | 10 µM | 0.2%
CCS(=O)(=O)c1cc2cc(C[C@](O)(CC(C)(C)c3ccc(F)cc3C(N)=O)C(F)(F)F)[nH]c2cn1 | cell-free assay, competition with immobilised ligand | 1 µM | 95%
N[C@@H]1CCN(c2nccc(-c3cnn4ncccc34)n2)C1 | binding | 1 µM | 100%
O=C(c1ccc(Nc2ncc(Cl)c(-c3ccc(Cl)s3)n2)cc1)N1CCC(N2CCCC2)CC1 | binding, competition with immobilised ligand | 1 µM | 0.15%
CN(CCCC(F)(F)F)c1nccc(-c2cnn3ncccc23)n1 | binding | 1 µM | 100%
Cc1cnc(Nc2ccc(C(=O)N3CCC(N4CCCC4)CC3)cc2)nc1-c1cc2ccccc2s1 | binding, competition with immobilised ligand | 1 µM | 0.4%
COc1ncc2cc3ccccc3nc2c1C#N | cell-free assay, competition with immobilised ligand | 5 µM | 96%
CNCc1ccccc1-c1csc([C@@H](C)Nc2nc(C)nc3cc(OC)c(OC)cc23)c1 | cell-free assay, competition with immobilised ligand | 1 µM | 83%
CCN1CCN(Cc2ccc(C(=O)Nc3ccc(C)c(Oc4ccc5c(c4)CC(=O)N5)c3)cc2C(F)(F)F)CC1 | binding, competition with immobilised ligand | 1 µM | 100%
CC(=O)c1c(NS(C)(=O)=O)c2cc(-c3ccc(Cl)cc3)c(-c3ccc(Cl)cc3Cl)nc2n(C)c1=O | cell-free assay, competition with immobilised ligand | 1 µM | 100%
CN(C)c1nccc(-c2cnc3ncccn23)n1 | binding | 1 µM | 88%
Cc1nc(C2CCN(C(=O)c3ccc(OC(F)(F)F)cc3N)CC2)c2ncc(N3CCN(C)CC3)cc2n1 | cell-free assay, competition with immobilised ligand | 1 µM | 75%
c1cnn2ncc(-c3ccnc(N4CCC45COC5)n3)c2c1 | binding | 1 µM | 92%
CCCOc1ccc([C@@H]2[C@@H](C(=O)O)[C@H](c3ccc4c(c3)OCO4)CN2CC(=O)Nc2c(CC)cccc2CC)cc1 | cell-free assay, competition with immobilised ligand | 1 µM | 100%
COc1cnc(Nc2cccc(S(N)(=O)=O)c2)nc1N1CCN(c2ccccc2)C(=O)C1 | binding, competition with immobilised ligand | 1 µM | 100%
N#Cc1ccc(Nc2ccc3[nH]c(=O)[nH]c3c2)c(Cl)c1 | cell-free assay, competition with immobilised ligand | 1 µM | 100%
FC(F)(F)Oc1cccc(-c2cnc3ccc(-c4ccncc4)nn23)c1 | cell-free assay, competition with immobilised ligand | 5 µM | 84%
CC(C)CC(=O)N1CCc2nc(-c3ccc(Br)cc3)nc(N(C)Cc3ccccc3)c2C1 | cell-free assay, competition with immobilised ligand | 0.1 µM | 100%
C[C@@H]1CCN(c2nccc(-c3cnn4ncccc34)n2)C1 | binding | 1 µM | 100%
